The list is not random: actives were taken first. Their share in the collection is about 1.9%.
NS3 helicase inh: inhibitors of Hepatitis C virus NS3 helicase; NS3 helicase DNA unwinding, Cy5 molecular beacon fluorescence; inhibition, % at 10.9 µM; 0.56% of 290,000 active; AID 1800;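 active = inhibition above the mean of all tested compounds plus 3 SD, set per campaign, cut at about 35% in these data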;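 note: 0% = DMSO wells and 100% = thioflavine S control wells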
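Material: hepatitis C virus NS3 helicase domain fragment enzyme; measured by: Cy5 fluorescence, 0 and 60 min reads; control set: DMSO and thioflavine S; incubation: 60 min unwinding reaction at 25 °C after ATP addition; read-out basis: % inhibition from 60/0 min fluorescence ratio, DMSO 0%, thioflavine S 100%; repeats: singlicate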
FID counter: fluorescent intercalator displacement, NS3 helicase counter-screen; inhibition, % at 7.9 µM; DNA fluorescent intercalator displacement, fluorescence; AID 1845; 0.17% of 290,000 active; in the data active = inhibition above about 37%;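 note: 0% = vehicle and 100% = reference compound; higher means more ethidium bromide displaced from hairpin DNA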
PP5 inh: blocks human protein phosphatase 5 activity; purified PP5c, OMFP substrate fluorescence; P53041; AID 1987; inhibition, % at 6.7 µM; 0.18% of 320,000 active;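 active = inhibition above the campaign's mean inhibition across all tested compounds plus 3 SD, cut at about 9.5% in these data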;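 note: 0% = DMSO only and 100% = 100 µM cantharidin control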
PP1 inh: blocks human PP1-alpha phosphatase, a PP5 counter-screen; 0.9% of 320,000 active; inhibition, % at 6.7 µM; P62136; purified PP1alpha, OMFP fluorescence;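 active = inhibition above the mean inhibition of all tested compounds plus 3 SD, computed separately for each screening campaign, cut at about 15% in these data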
Target sequence (P62136 whole entry, looked up): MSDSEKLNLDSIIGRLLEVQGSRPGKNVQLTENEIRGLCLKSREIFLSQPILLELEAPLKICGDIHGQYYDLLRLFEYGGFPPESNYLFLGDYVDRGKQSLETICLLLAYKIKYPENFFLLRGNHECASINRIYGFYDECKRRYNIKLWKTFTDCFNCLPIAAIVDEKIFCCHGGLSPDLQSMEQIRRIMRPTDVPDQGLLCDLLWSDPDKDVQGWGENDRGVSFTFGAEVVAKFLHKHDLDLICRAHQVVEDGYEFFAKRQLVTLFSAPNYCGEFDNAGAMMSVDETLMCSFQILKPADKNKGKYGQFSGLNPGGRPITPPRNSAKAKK
HIF activator: HIF pathway transcriptional activation; activation, % at 7.5 µM (by protocol); 0.32% of 300,000 active; U2OS HRE-luciferase reporter, luminescence; normalized: DMSO 0%, desferrioxamine 100%; AID 1910;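 active = mean activation of at least 10% of the iron chelator positive control signal, with at least half of replicates also reaching 10%; inconclusive = mean and replicate majority disagree about reaching 10%; inactive = mean and most replicates under 10%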
PP1 inh confirm: confirmation of human PP1 phosphatase inhibitors. shares compounds with PP1 inh. purified PP1alpha, OMFP substrate fluorescence. inhibition, % at 6.7 µM. 52% of 1,900 active. AID 2358;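 active = mean PP1 inhibition above a set limit taken from the earlier primary screen, cut at about 15% in these data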
PP5 counter: counter-screen for PP1 inhibitors: human PP5 phosphatase inhibition. shares compounds with PP1 inh. purified PP5c, OMFP fluorescence. inhibition, % at 6.7 µM. 4% of 1,900 active. AID 2360;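 active = mean PP5 inhibition over triplicate wells above about 9.5% taken from the earlier PP1 screen, limit read from the data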
* = called active by the depositor; ? = inconclusive; nt = not tested or not shown.

SMILES	NS3 helicase inh	FID counter	PP5 inh	PP1 inh	HIF activator	PP1 inh confirm	PP5 counter
Cc1ccc(NC(=O)/C(=C\c2cccc([N+](=O)[O-])c2)NC(=O)c2cccs2)cc1	-10	-1	-3	24*	0	18*	-4
CCc1cc(=O)n2[nH]c(-c3ccccc3)c(-c3ccccc3)c2n1	3	-26	2	22*	-2	21*	-1
COC/C=C/C1=CC2=CC(=O)C(C)(OC(=O)c3cnc4ccccc4n3)C(=O)C2=CN1C1CC1 (stereo not given)	nt	nt	-4	0	-1	nt	nt
O=C(NCCC1=CCCCC1)C(=O)NCC(c1ccco1)N1CCN(c2ccc(F)cc2)CC1 (stereo not given)	1	-4	3	-3	-3	nt	nt
CC(C)C(=O)Nc1ccc(C(=O)c2ccccc2)cc1	-7	-9	1	-75	1	-1	-3
N#Cc1ccc(C23CC4(C2)[C@H](CN(P(=O)(c2ccccc2)c2ccccc2)[C@@H]4c2ccccc2)C3c2ccc(Cl)nc2)cc1 (stereo not given in full)	nt	nt	4	18*	0	6	4
O=C(CSc1ccc(-c2ccncc2)nn1)c1ccccc1	3	-14	2	21*	0	-4	-7
COc1ccc([N+](=O)[O-])cc1NC(=O)c1ccc(Br)s1	15	11	0	18*	0	21*	-6
CCOC(=O)C1=C(O)C(=O)N(c2ccc(S(N)(=O)=O)cc2)C1c1ccc(Br)cc1 (stereo not given)	20	-34	2	21*	0	7	-7
COc1ccc(OC)c(C(=O)c2ccc(C(=O)Nc3ccc(NC(C)=O)cc3)cc2)c1	-4	-15	5	-2	-2	nt	nt
Cc1cc(C(=O)N/N=C/C=C/c2ccccc2)n[nH]1	8	-7	-1	-5	1	nt	nt
O=C(Nc1ccccc1OC(F)F)c1cccc(S(=O)(=O)N2CCCC2)c1	11	-17	3	-8	0	nt	nt
C=Cn1cc[n+](CC(=O)c2ccc(-c3ccccc3)cc2)c1	-64	17	2	22*	-32	-2	0
Cc1cc(C)nc(N/N=C/c2ccccc2OCc2ccc(Br)cc2)n1	-30	2	1	2	2	nt	nt
CCn1cc(S(=O)(=O)NCCc2ccccc2OC)cn1	-4	-7	1	0	0	nt	nt
Cc1[nH]n2c(=O)cc(C(C)(C)C)nc2c1-c1ccccc1	26	-12	1	24*	0	18*	-1
O=C(Cc1ccc(Cl)cc1)Nc1ccc(-c2cc3ccccc3oc2=O)c(Cl)c1	16	-13	2	23*	-1	24*	3
O=C(CC1C(=O)NCCN1Cc1cccc(F)c1)NCCCCCN1CCOCC1 (stereo not given)	-1	-7	0	-4	0	nt	nt
N#Cc1c(-c2c(Cl)cccc2Cl)noc1/C=C/Nc1ccc(C(=O)O)cc1	30	2	6	5	0	nt	nt
CCCCC(CC)C(=O)Nc1cc(C(=O)NCc2ccc(C)cc2)ccc1N1CCC2(CC1)CC(c1ccccc1)=NO2 (stereo not given)	18	-25	-2	19*	-1	13	0
c1ccc(-[n+]2nc(Nc3cccc4ccccc34)sc2-c2c3ccccc3cc3ccccc23)cc1	nt	nt	3	31*	nt	30*	1
Cc1cccc(NC(=O)Cn2nnc(C(=O)Nc3ccc(F)c(Cl)c3)c2N)c1	23	-22	-6	19*	0	-1	-4
NS(=O)(=O)c1ccc(-n2nc(C(=O)O)cc2-c2ccc(Cl)cc2)cc1	-9	-6	1	9	0	nt	nt
O=C(CCc1nnc2ccc(N3CCOCC3)nn12)Nc1ccc(F)cc1F	3	-18	3	-1	0	nt	nt
O=C(O)c1cc(-c2ccccc2)n(-c2ccc(Cl)cc2)n1	10	-31	0	24*	0	31*	2
C/C=C(/C)C(=O)Nc1cccc(C2=NOC3(C2)C[C@H](C(N)=O)N(C(=O)c2ccccc2)C3)c1 (stereo not given in full)	nt	nt	6	42*	-1	1	-2
Cc1ccc(C(=O)Nc2nc3n(n2)C(c2ccccc2)CC(=O)N3)cc1 (stereo not given)	4	2	0	-6	-1	nt	nt
O=C(O)c1cc(-c2ccccc2)n(-c2ccccc2)n1	5	-7	1	24*	0	28*	-3
C/C(=N/NC(=O)c1cc2ccccc2cc1O)C1C(=O)c2ccccc2C1=O	-3	0	6	24*	-1	17*	-4

High-throughput results as filed in PubChem BioAssay.
